Measured values reported in ChEMBL document CHEMBL3526049 (Drug Metab Dispos, 2012).

Key:
Assay type in all cases: ADME, organism-based
[1] = AUC (infinity) in MRP2 knockout Sprague-Dawley rat at 20 mg/kg, po by LC-MS/MS analysis; set-up: time infinity, dose 20 mg/kg, route oral; details: plasma
In short: (§1)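 Male Sprague-Dawley knockout or age/weight-matched wild-type rats with femoral artery and vein cannulas. Crossover design: day 0 i.v. bolus 5 mg/kg sulfasalazine in water at pH 9–10, then day 3 gavage 20 mg/kg in 0.5% carboxymethyl cellulose/PBS pH 7.4. Arterial plasma was sampled to 24 h. Sulfasalazine and sulfapyridine were measured by LC-MS/MS (1–5000 ng/ml). Parameters are noncompartmental; n = 4–8, mean ± S.D.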

[2] = Clearance in MDR1A knockout Sprague-Dawley rat at 5 mg/kg, iv by LC-MS/MS analysis; set-up: dose 5 mg/kg, route intravenous; details: in vivo; in short: as §1
[3] = Oral bioavailability in MRP2 knockout Sprague-Dawley rat at 20 mg/kg by LC-MS/MS analysis; details: in vivo
In short: (§2)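 Male Sprague-Dawley knockout rats or wild-type rats matched for age and weight, with femoral artery and vein cannulas. Crossover design: sulfasalazine 5 mg/kg iv bolus (water, pH 9–10) on day 0, then 20 mg/kg oral gavage (0.5% carboxymethyl cellulose in PBS, pH 7.4) on day 3. Arterial plasma collected 0–24 h. Sulfasalazine and sulfapyridine measured by LC-MS/MS; noncompartmental parameters; mean ± S.D., n = 4 to 8.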

[4] = AUC (infinity) in MDR1A knockout Sprague-Dawley rat at 20 mg/kg, po by LC-MS/MS analysis; set-up: time infinity, dose 20 mg/kg, route oral; details: plasma; in short: as §1
[5] = Volume of distribution at steady state in MRP2 knockout Sprague-Dawley rat at 5 mg/kg, iv by LC-MS/MS analysis; set-up: dose 5 mg/kg, route intravenous; details: in vivo, read-out: Vdss; in short: as §2
[6] = Tmax in wild-type Wistar rat at 5 mg/kg, po by LC-MS/MS analysis; set-up: dose 5 mg/kg, route oral; details: in vivo
[7] = Half life in MRP2-deficient Wistar rat at 5 mg/kg, po by LC-MS/MS analysis; set-up: dose 5 mg/kg, route oral; details: in vivo
In short: (§3)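 Male Wistar wild-type rats and Mrp2-deficient TR⁻ rats with femoral artery and vein cannulas. Sulfasalazine given as an iv bolus (5 mg/kg, water at pH 9–10) and by oral gavage, each followed by arterial plasma sampling over 24 h. Sulfasalazine and sulfapyridine measured by LC-MS/MS; noncompartmental parameters; mean ± S.D., n = 3.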

[8] = Clearance in wild-type Sprague-Dawley rat at 5 mg/kg, iv by LC-MS/MS analysis; set-up: dose 5 mg/kg, route intravenous; details: in vivo; in short: as §1
[9] = AUC (infinity) in BCRP knockout Sprague-Dawley rat at 20 mg/kg, po by LC-MS/MS analysis; set-up: time infinity, dose 20 mg/kg, route oral; details: plasma; in short: as §1
[10] = AUC (infinity) in wild-type Wistar rat at 5 mg/kg, iv by LC-MS/MS analysis; set-up: time infinity, dose 5 mg/kg, route intravenous; details: plasma
In short: (§4)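 Male Wistar wild-type or Mrp2-deficient TR⁻ rats with femoral artery and vein cannulas. Sulfasalazine was given as a 5 mg/kg i.v. bolus and as a 20 mg/kg oral dose. Arterial plasma was sampled to 24 h and analysed for parent and sulfapyridine by LC-MS/MS. Noncompartmental parameters; n = 3, mean ± S.D.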

[11] = Volume of distribution at steady state in MDR1A knockout Sprague-Dawley rat at 5 mg/kg, iv by LC-MS/MS analysis; set-up: dose 5 mg/kg, route intravenous; details: in vivo, read-out: Vdss; in short: as §2
[12] = Oral bioavailability in wild-type Sprague-Dawley rat at 20 mg/kg by LC-MS/MS analysis; details: in vivo; in short: as §2
[13] = Half life in MRP2 knockout Sprague-Dawley rat at 5 mg/kg, iv by LC-MS/MS analysis; set-up: dose 5 mg/kg, route intravenous; details: in vivo; in short: as §2
[14] = Cmax in MRP2 knockout Sprague-Dawley rat at 20 mg/kg, po by LC-MS/MS analysis; set-up: dose 20 mg/kg, route oral; details: in vivo; in short: as §1
[15] = AUC (infinity) in MRP2-deficient Wistar rat at 5 mg/kg, po by LC-MS/MS analysis; set-up: time infinity, dose 5 mg/kg, route oral; details: plasma
[16] = Oral bioavailability in BCRP knockout Sprague-Dawley rat at 20 mg/kg by LC-MS/MS analysis; details: in vivo; in short: as §2
[17] = Cmax in BCRP knockout Sprague-Dawley rat at 20 mg/kg, po by LC-MS/MS analysis; set-up: dose 20 mg/kg, route oral; details: in vivo; in short: as §1
[18] = AUC (infinity) in BCRP knockout Sprague-Dawley rat at 5 mg/kg, iv by LC-MS/MS analysis; set-up: time infinity, dose 5 mg/kg, route intravenous; details: plasma; in short: as §1
[19] = Cmax in MDR1A knockout Sprague-Dawley rat at 20 mg/kg, po by LC-MS/MS analysis; set-up: dose 20 mg/kg, route oral; details: in vivo; in short: as §1
[20] = Half life in wild-type Wistar rat at 5 mg/kg, iv by LC-MS/MS analysis; set-up: dose 5 mg/kg, route intravenous; details: in vivo; in short: as §3
[21] = Half life in MRP2-deficient Wistar rat at 5 mg/kg, iv by LC-MS/MS analysis; set-up: dose 5 mg/kg, route intravenous; details: in vivo; in short: as §3
[22] = Tmax in MDR1A knockout Sprague-Dawley rat at 20 mg/kg, po by LC-MS/MS analysis; set-up: dose 20 mg/kg, route oral; details: in vivo
In short: (§5)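 Male Sprague-Dawley rats (knockout or wild type, matched for age and weight) with femoral artery and vein cannulas, recovered ≥2 days. In an i.v./oral crossover with a 3-day washout, sulfasalazine was given by oral gavage at 20 mg/kg in 0.5% carboxymethyl cellulose/PBS pH 7.4. Arterial plasma was sampled 0–24 h and analysed by LC-MS/MS (1–5000 ng/ml). Noncompartmental analysis; n = 4 to 8.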

[23] = Half life in MDR1A knockout Sprague-Dawley rat at 5 mg/kg, iv by LC-MS/MS analysis; set-up: dose 5 mg/kg, route intravenous; details: in vivo; in short: as §2
[24] = Half life in MRP2 knockout Sprague-Dawley rat at 20 mg/kg, po by LC-MS/MS analysis; set-up: dose 20 mg/kg, route oral; details: in vivo; in short: as §2
[25] = Clearance in wild-type Wistar rat at 5 mg/kg, iv by LC-MS/MS analysis; set-up: dose 5 mg/kg, route intravenous; details: in vivo; in short: as §4
[26] = Tmax in MRP2-deficient Wistar rat at 5 mg/kg, po by LC-MS/MS analysis; set-up: dose 5 mg/kg, route oral; details: in vivo
[27] = AUC (infinity) in MRP2-deficient Wistar rat at 5 mg/kg, iv by LC-MS/MS analysis; set-up: dose 5 mg/kg, route intravenous, time infinity; details: plasma; in short: as §4
[28] = Half life in wild-type Wistar rat at 5 mg/kg, po by LC-MS/MS analysis; set-up: dose 5 mg/kg, route oral; details: in vivo; in short: as §3
[29] = AUC (infinity) in wild-type Wistar rat at 5 mg/kg, po by LC-MS/MS analysis; set-up: time infinity, dose 5 mg/kg, route oral; details: plasma
[30] = Cmax in wild-type Wistar rat at 5 mg/kg, po by LC-MS/MS analysis; set-up: dose 5 mg/kg, route oral; details: in vivo
[31] = Oral bioavailability in MRP2-deficient Wistar rat at 5 mg/kg by LC-MS/MS analysis; details: in vivo; in short: as §3
[32] = AUC (infinity) in MDR1A knockout Sprague-Dawley rat at 5 mg/kg, iv by LC-MS/MS analysis; set-up: time infinity, dose 5 mg/kg, route intravenous; details: plasma; in short: as §1
[33] = Tmax in BCRP knockout Sprague-Dawley rat at 20 mg/kg, po by LC-MS/MS analysis; set-up: dose 20 mg/kg, route oral; details: in vivo; in short: as §5
[34] = Cmax in wild-type Sprague-Dawley rat at 20 mg/kg, po by LC-MS/MS analysis; set-up: dose 20 mg/kg, route oral; details: in vivo; in short: as §1
[35] = Oral bioavailability in MDR1A knockout Sprague-Dawley rat at 20 mg/kg by LC-MS/MS analysis; details: in vivo; in short: as §2
[36] = AUC (infinity) in wild-type Sprague-Dawley rat at 20 mg/kg, po by LC-MS/MS analysis; set-up: time infinity, dose 20 mg/kg, route oral; details: plasma; in short: as §1
[37] = AUC (infinity) in MRP2 knockout Sprague-Dawley rat at 5 mg/kg, iv by LC-MS/MS analysis; set-up: time infinity, dose 5 mg/kg, route intravenous; details: plasma; in short: as §1

O=C(O)c1cc(/N=N/c2ccc(S(=O)(=O)Nc3ccccn3)cc2)ccc1O [SULFASALAZINE]
AUC(0-inf) [1]: 635 ng·h/mL
clearance [2]: 13.5 mL/min/kg
bioavailability [3]: 4%
AUC(0-inf) [4]: 711 ng·h/mL
Vd [5]: 1.3 L/kg
Tmax [6]: 30 min
half-life [7]: 138 min
clearance [8]: 10.4 mL/min/kg
AUC(0-inf) [9]: 13100 ng·h/mL
AUC(0-inf) [10]: 12300 ng·h/mL
Vd [11]: 0.285 L/kg
bioavailability [12]: 1.4%
half-life [13]: 258 min
Cmax [14]: 320 ng/mL
AUC(0-inf) [15]: 462 ng·h/mL
bioavailability [16]: 30%
Cmax [17]: 3870 ng/mL
AUC(0-inf) [18]: 10700 ng·h/mL
Cmax [19]: 213 ng/mL
half-life [20]: 90 min
half-life [21]: 240 min
Tmax [22]: 18 min
half-life [23]: 60 min
half-life [24]: 228 min
clearance [25]: 6.8 mL/min/kg
Tmax [26]: 15 min
AUC(0-inf) [27]: 7730 ng·h/mL
half-life [28]: 126 min
AUC(0-inf) [29]: 1810 ng·h/mL
Cmax [30]: 490 ng/mL
bioavailability [31]: 1.5%
AUC(0-inf) [32]: 6260 ng·h/mL
Tmax [33]: 36 min
Cmax [34]: 185 ng/mL
bioavailability [35]: 2.8%
AUC(0-inf) [36]: 562 ng·h/mL
AUC(0-inf) [37]: 4320 ng·h/mL
